# Rows were chosen to be rich in hits. Some 3.2% of all compounds tested hit in one or more screens of this group.
# Ecoli rRNA inh: inhibitors of bacterial rRNA selective over humanized ribosomes | hit rate 1.6% among 350,000 | GFP signal change (wild-type ribosome), % (no concentration beside the values) | E. coli WT GFP vs humanized-ribosome RFP mutants, fluorescence, 24 h; active compounds read low; DMSO median 0, no signal -100;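 active = significant combined selectivity score with lowered wild-type GFP, culture density cut under 30%, mutant RFP and density less affected; inactive = any of these conditions unmet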
# S100A4 inh HTS: inhibitors of human S100A4 binding to myosin IIA peptide; hit rate 0.14% among 360,000; inhibition, % at 10.7 µM; S100A4/TAMRA-MyoIIA peptide fluorescence polarization; AID 652163; P26447;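 active = mean inhibition of at least 70% across replicates, with every replicate also reaching that level; inconclusive = mean inhibition reaches 70% but some replicates fall short; inactive = mean inhibition below 70%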
# Target sequence (P26447 whole entry, looked up): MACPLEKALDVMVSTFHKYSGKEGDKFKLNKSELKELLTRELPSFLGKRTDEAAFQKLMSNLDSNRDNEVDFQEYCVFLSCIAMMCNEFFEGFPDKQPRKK
#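 Material: S100A4 monomer protein / Buffer or medium: 50 mM HEPES pH 7.2, 10 mM CaCl2, 100 mM KCl / Times: 5 min incubation before reading / Benchmarks: neutral control DMSO, positive control TFP / Reagent: labelled myosin peptide probe, 5 nM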
# DENV2 CPE rescue: inhibitors of DENV2 cytopathic effect | DENV2-infected cells, cytopathic effect rescue, plate reader | CPE inhibition, % at 9.99 µM | hit rate 1.7% among 350,000 | AID 651640; in the data active = CPE inhibition above about 20%, passing the limit was not always enough; inconclusive = no clear call, values can overlap the other calls; tested in BHK-21 cells;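 note: 0% = median of neutral control wells and 100% = median of positive control wells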
# MLL AF4-AF9 inh: inhibitors of human MLL-AF4/AF9 interaction; AlphaScreen, biotin-AF4 peptide binding to FLAG-AF9; inhibition, % at 10 µM; AID 651704; hit rate 0.47% among 350,000;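 active = every replicate reaching a set inhibition limit, whatever the replicate mean, cut at about 25% in these data; inconclusive = mean inhibition reaches that limit but some replicates miss it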;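 note: 0% = plate neutral control median and 100% = total signal loss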
# Target sequence (P42568 whole entry, looked up): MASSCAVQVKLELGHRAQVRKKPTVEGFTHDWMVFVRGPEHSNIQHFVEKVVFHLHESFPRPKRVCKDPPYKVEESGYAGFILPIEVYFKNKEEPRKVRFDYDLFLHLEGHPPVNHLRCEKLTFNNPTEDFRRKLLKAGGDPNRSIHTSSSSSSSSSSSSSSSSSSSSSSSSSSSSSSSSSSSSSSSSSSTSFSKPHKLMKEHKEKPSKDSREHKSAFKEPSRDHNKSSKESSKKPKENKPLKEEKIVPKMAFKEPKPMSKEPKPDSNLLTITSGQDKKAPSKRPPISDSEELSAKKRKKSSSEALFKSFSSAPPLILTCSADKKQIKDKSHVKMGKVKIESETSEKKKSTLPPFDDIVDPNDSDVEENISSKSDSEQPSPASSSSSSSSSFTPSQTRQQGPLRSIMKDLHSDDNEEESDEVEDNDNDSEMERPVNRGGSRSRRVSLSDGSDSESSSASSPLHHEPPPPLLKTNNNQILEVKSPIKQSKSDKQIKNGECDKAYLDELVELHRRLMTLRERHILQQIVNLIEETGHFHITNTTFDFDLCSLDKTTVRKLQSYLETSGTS
# Cneo AK release: causes C. neoformans cell lysis; adenylate kinase release luminescence, 4 h; normalised: neutral wells 0, clomiphene wells 100; lysis activity, % at 15 µM; hit rate 0.2% among 360,000;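 active = mean lysis activity across replicates of at least 80%, whatever share of replicates individually reach that level; inactive = mean lysis activity below 80%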
#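 Material: C. neoformans cells | Amount: Yeast cell density of 5 × 10^6 cells/mL | Medium: Fresh YPD growth medium | Dosing: Single dose | Times: Static 4 h at 37 °C with compound, 1 h detection | Detection: AK luminescence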
# PfHsp90 set2: growth inhibition of yeast expressing Plasmodium Hsp90; hit rate 0.32% among 310,000; inhibition, % at 9.4 µM; S. cerevisiae expressing PfHsp90, BacTiter-Glo ATP, 48 h; yeast lacking PDR1 and PDR3 efflux regulators;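 active = every replicate shows inhibition above about 80%, whatever the replicate mean, limit read from the data; inconclusive = mean inhibition reaches the set limit but some replicate falls short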;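 note: 0% = DMSO neutral controls and 100% = 20 µM radicicol positive controls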
# Active calls of the source: *; ? = inconclusive; . = no result shown; ! = a repeat was not active.
SMILES,Ecoli rRNA inh,S100A4 inh HTS,DENV2 CPE rescue,MLL AF4-AF9 inh,Cneo AK release,PfHsp90 set2
C[C@H](NC(=O)C[C@@H]1C[C@H]2c3cc(NC(=O)NC4CCCC4)ccc3O[C@H]2[C@H](CO)O1)c1ccccc1,-8.8,-5.2,26.8*,-0.8,1.2,.
Cc1noc(C)c1NC(=O)N(C)C[C@H]1Oc2c(NC(=O)Nc3ccc(F)cc3)cccc2C(=O)N([C@H](C)CO)C[C@@H]1C,1.6,21.2,3.1,-0.9,0.5,.
COc1ccc(C#Cc2ccc3c(c2)[C@H]2[C@H](CCN2C(=O)c2ccccn2)[C@@H](CO)N3)cc1,-3.5,-6.2,-12.5,26.1*,.,.
Cc1ccc(NC(=O)c2ncn(CCCN3CCN(c4ccccn4)CC3)n2)cc1C,-22.2*,-8.8,11.0,2.1,1.4,-1.2
Cc1onc(-c2ccccc2)c1C(=O)NN=Cc1cc(Cl)cc(Cl)c1O,.,-4.2,-6.4,-1.7,.,.
Cc1nc(N/N=C/c2ccccn2)sc1C,-50.7,-1.3,0.9,3.0,.,.
C[C@H](NC(=O)CCCOc1ccc(Cl)cc1Cl)c1nnc2ccccn12,0.8,-9.1,41.2*,-1.6,0.2,-3.6
O=C(Nc1ccccc1Cl)N1C[C@H]2[C@@H](c3ccccc31)[C@H](CO)N2Cc1ccccc1,-23.1*,-3.7,-6.7,1.6,-9.6,.
C[C@@H]1CN([C@@H](C)CO)C(=O)c2cccc(NC(=O)Nc3ccccc3)c2O[C@H]1CN(C)C(=O)NC1CCCCC1,-3.1,2.8,-3.0,-8.5,-0.5,.
C[C@@H]1CN([C@@H](C)CO)C(=O)c2cccc(NC(=O)c3ccc(-c4nccs4)cc3)c2O[C@H]1CN(C)Cc1ccc2c(c1)OCO2,-5.0,-0.4,-6.0,-5.7,-4.0,.
Oc1cc(O)cc(C=Cc2ccc(O)c(O)c2)c1,-29.2*,-2.3,-0.9,10.3,.,.
C[C@@H]1CCCCO[C@H](CN(C)Cc2ccc(Cl)c(Cl)c2)[C@H](C)CN([C@@H](C)CO)C(=O)c2cc(NC(=O)NC3CCCCC3)ccc2O1,2.2,16.9,4.9,0.4,-2.0,.
N#CCCn1nc(Cc2cccc3ccccc23)c(C#N)c1N,-9.7,-2.3,?,1.2,1.0,-5.6
CC(C)c1cn([C@H]2C[C@@H]3O[C@@H](CO)CC[C@@H]3O[C@@H]2CCc2ccc(C#CC3CCCCC3)cc2)nn1,.,-17.1,-0.9,4.0,.,.
O=C1C(Cc2ccccc2)Nc2ncnc(N3CCOCC3)c2N1Cc1ccc(Cl)cc1 (configuration not stated),-20.6*!,2.9,-12.0,2.5,-0.3,-14.6
COc1ccccc1-c1noc2c1C(=O)N(Cc1cn(Cc3ccccc3)nn1)CC2,-1.6,-12.1,55.8*,2.9,-1.3,.
COc1ccc(C(=O)Nc2ccc3c(c2)C(=O)N(C)C[C@@H](OC)[C@H](C)CN(C(=O)C2CC2)[C@H](C)CO3)cc1,0.1,8.4,6.4,-0.1,1.0,.
CC12CCC3C(CCC4CC(O)CCC43C)C1CC(O)C2 (configuration not stated),-28.1*,-1.1,4.5,-5.7,-4.1,-24.1
CCOc1ccc(CCNC(=O)c2ccc(CS(=O)Cc3ccc(Cl)cc3)o2)cc1 (configuration not stated),-6.0,-5.7,0.6,2.5,-0.7,32.2
Cc1nn(-c2ccc3ccccc3c2)c(=O)c2ccccc12,-7.8,-6.0,-1.8,-10.9,-4.3,3.7
COc1ccc(/C=N/NC(=S)N[C@H]2CC3CCC2C3)cc1 (some centres not stated),-2.5,-1.9,6.0,8.5,9.1,-10.5
N#Cc1c(N)nc(SCc2ccccc2)c(C#N)c1-c1ccco1,-43.0*,-3.1,.,1.1,0.7,22.5
O=C(NCc1ccc(F)cc1)[C@@H]1[C@@H](CO)[C@@H]2Cn3c(cccc3=O)[C@@H]2N1Cc1ccccn1,2.8,2.1,-12.2,-0.5,-0.6,.
Cc1cccc(/C=C/C(=O)c2ccc([N+](=O)[O-])o2)c1,7.3,8.9,5.8,-0.4,-1.1,103.0*
Cc1c(CC(Cl)(Cl)Cl)c2c(n1O)CC(C)(C)CC2=O,-31.6*,7.5,7.6,-1.5,.,-11.4
SMILES,Ecoli rRNA inh,S100A4 inh HTS,DENV2 CPE rescue,MLL AF4-AF9 inh,Cneo AK release,PfHsp90 set2
CCCNC(=O)N[C@@H]1C=C[C@@H](CC(=O)N2CCN(C)CC2)O[C@H]1CO,0.3,1.6,15.1,-0.4,-2.0,.
CCC1(c2ccccc2)NC(=O)N(CC(=O)Nc2ccccc2N2CCCCC2)C1=O (configuration not stated),-14.3,-2.2,-6.9,-2.9,4.1,14.3
C[C@@H]1CN([C@@H](C)CO)C(=O)c2cccc(NS(=O)(=O)c3ccc(F)cc3)c2O[C@H]1CN(C)C(=O)Nc1ccc2c(c1)OCO2,-2.9,-9.8,-8.1,-2.0,0.1,.
C[C@@H]1CN([C@H](C)CO)C(=O)c2cc(NS(=O)(=O)c3cccs3)ccc2O[C@@H](C)CCCCO[C@@H]1CN(C)S(=O)(=O)c1cn(C)cn1,-1.5,13.7,-6.4,1.8,0.5,.
CCOC(=O)N1CCC(C(=O)NNC(=O)c2ccc(Cl)cc2Cl)CC1,7.5,-0.2,45.3*,-4.0,-1.4,1.7
Cc1csc(-c2nc3ccccc3n2C(C)c2nc3ccccc3[nH]2)c1 (configuration not stated),-30.4*,-2.7,0.6,1.3,.,.
CN1CCN(C(=O)C[C@H]2CC[C@H](NS(=O)(=O)c3cccc(F)c3)[C@H](CO)O2)CC1,4.2,-17.8,-2.9,-2.1,2.5,.
COc1cc2c(cc1OC)CN(C(=O)CCCOc1ccc(Cl)cc1Cl)CC2,.,.,.,.,-1.2,-6.8
C[C@H]1CN([C@@H](C)CO)C(=O)Cc2cc(NC(=O)Nc3ccc4c(c3)OCO4)ccc2O[C@H]1CN(C)Cc1ccc(C(=O)O)cc1,-0.1,-2.1,78.3*,-0.4,-1.4,.
CCC(=O)N(C[C@H]1[C@H](c2ccccc2)[C@@H](CO)N1S(C)(=O)=O)C(C)C,3.4,.,.,.,.,.
COc1cc(NC(=O)Nc2ccc(Cl)c(Cl)c2)c(C(=O)O)cc1OC,-40.4*,3.1,4.1,-15.6,-3.4,-4.2
CO[C@H]1CN(C)C(=O)c2cc(NC(=O)NC(C)C)ccc2OC[C@@H](C)N(CCC(F)(F)F)C[C@H]1C,0.8,.,.,.,1.1,.
O=C1OC(N2C(=O)CC[C@H]2C(=O)NCC2CCCO2)c2ccccc21 (some centres not stated),.,1.6,27.8*,3.0,-5.4,-8.0
Nc1c(-c2ccccc2Cl)cnn1-c1cccc([N+](=O)[O-])c1,.,.,.,.,-0.6,-45.2

# Source: PubChem (Broad Institute)
